According to ChEMBL document CHEMBL1132620, “Piperazine imidazo[1,5-a]quinoxaline ureas as high-affinity GABAA ligands of dual functionality” (J Med Chem, 1999):
Active and inactive are the calls of the source. No cut-off for these calls is given here.

Key:
Rattus norvegicus [1] = experiment: In vivo efficacy evaluated for ability to antagonize metrazole induced clonic convulsions in rat after ip injection; assay type: functional
[2] = target: T1, GABA-A receptor; anion channel (Rattus norvegicus) (UniProt O09028+P15431+P18506+P18508+P19969+P20236+P23574+P23576+P28471+P28473+P30191+P62813+P63079+P63138+Q91ZM7+Q9ES14); experiment: Shift in [35S]TBPS binding to GABA-A Benzodiazepine receptor of rat brain membrane
Mus musculus [3] = organism: Mus musculus; experiment: Ability to antagonize the muscle relaxation effect in mice caused by a benzodiazepine full agonist, triazolam.; assay type: functional
How it was run: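 Muscle relaxation induced by triazolam; test compound and triazolam given separately, traction scored 30 min after dosing; ED50 for blocking the relaxant effect.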

[4] = target: T2, GABA-A receptor; alpha-1/beta-2/gamma-2 (Homo sapiens) (UniProt P14867+P47870+P18507); experiment: (§1) In vitro GABA-mediated chloride current in A293 cells expressing GABA-A benzodiazepine receptor alpha-1-beta-2-gamma-2 subunits at 5 uM; assay type: functional, cell-based; details: HEK293
Mus musculus [5] = experiment: In vivo acute electroshock physical dependence activity in mice; Not active.; assay type: functional, organism-based
Mus musculus [6] = experiment: In vivo efficacy is evaluated by percent control of cerebellar GMP levels in (drug+stress) treated mice/mice under stress; assay type: functional; parameters: concentration or dose not given beside the values
How it was run: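 Male CF-1 mice given drug orally in vehicle 122 before electric footshock stress, controls given vehicle (1 mL/100 g); killed 30 min after treatment; cerebellum homogenized in 1% perchloric acid, iced 30 min, boiled 5 min, spun 17000g 20 min; supernatant cGMP by radioimmunoassay, expressed as % of stress control.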

[7] = target: T1, GABA-A receptor; anion channel (Rattus norvegicus); experiment: (§2) Displacement of [3H]flunitrazepam from GABA-A benzodiazepine receptor of rat cortical membranes; assay type: cell membranes; parameters: concentration or dose not given beside the values; details: Membrane, concentration not given here
How it was run: (§3)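 Rat membranes incubated 60 min at 4 °C with [3H]flunitrazepam, 50 µg membrane protein and graded test drug in 200 µL containing NaCl, 10 mM Hepes/Tris pH 7.4 and 1 mM MgCl2; bound ligand separated by rapid filtration on GF/B; mean affinity, SE ≤10% of mean.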

[8] = target: GABA-A receptor; anion channel; experiment: as §2; assay type: cell membranes, Membrane; how it was run: as §3
Mus musculus [9] = experiment: In vivo acute electroshock physical dependence activity in mice; Active; assay type: functional, organism-based
[10] = target: GABA A receptor alpha-3/beta-2/gamma-2 (Homo sapiens) (UniProt P47870+P18507+P34903); experiment: In vitro GABA-mediated chloride current in A293 cells expressing GABA-A benzodiazepine receptor alpha-3-beta-2-gamma-2 subunits at 5 uM; assay type: functional, cell-based; details: HEK293
[11] = target: T1, GABA-A receptor; anion channel (Rattus norvegicus); experiment: Inhibition of [35S]TBPS binding to GABA-A Benzodiazepine receptor of rat brain membranes; assay type: cell membranes; details: Membrane
[12] = target: T2, GABA-A receptor; alpha-1/beta-2/gamma-2 (Homo sapiens); experiment: as §1; assay type: functional, cell-based; details: HEK293; remark: listed apart in the source
Rattus norvegicus [13] = experiment: Mean number of shocks produced by the compound in rats at a dose of 0.3 mg/kg was determined by vogel's punished licking assay; assay type: functional
How it was run: (§4)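 Vogel punished licking test in rats; number of shocks accepted recorded per dose group (n 6–10); each dose compared with the 0 mg/kg group of the same experiment by Wilcoxon rank sum test.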

Rattus norvegicus [14] = experiment: Mean number of shocks produced by the compound in rats at a dose of 0 mg/kg was determined by vogel's punished licking assay; assay type: functional; how it was run: as §4
Rattus norvegicus [15] = experiment: Mean number of shocks produced by CDPZ in rats at a dose of 12 mg/kg was determined by vogel's punished licking assay; assay type: functional; how it was run: as §4
Rattus norvegicus [16] = experiment: Mean number of shocks produced by the compound in rats at a dose of 3 mg/kg was determined by vogel's punished licking assay; assay type: functional; how it was run: as §4
Rattus norvegicus [17] = experiment: Mean number of shocks produced by the compound in rats at a dose of 1 mg/kg was determined by vogel's punished licking assay; assay type: functional; how it was run: as §4
Rattus norvegicus [18] = experiment: Mean number of shocks produced by the compound in rats at a dose of 10 mg/kg was determined by vogel's punished licking assay; assay type: functional; how it was run: as §4

Compound	ED50 (Rattus norvegicus [1])	Shift [2]	ED50 (Mus musculus [3])	Change in Cl- current [4]	Acute electroshock activity (Mus musculus [5])	Control (Mus musculus [6])	inhibition [7]	Ki [8]	Acute electroshock activity (Mus musculus [9])	Change in Cl- current [10]	Shift [11]	Change in Cl- current [12]	Mean no. of shocks (Rattus norvegicus [13])	Mean no. of shocks (Rattus norvegicus [14])	Mean no. of shocks (Rattus norvegicus [15])	Mean no. of shocks (Rattus norvegicus [16])	Mean no. of shocks (Rattus norvegicus [17])	Mean no. of shocks (Rattus norvegicus [18])
C[C@@H]1CN(C(=O)N2Cc3c(C(=O)OC(C)(C)C)ncn3-c3cccc(Cl)c32)C[C@H](C)N1C	> 50 mg/kg	0.22	> 30 mg/kg	0.71	inactive	102%	49%	56.3 nM	–	–	–	–	–	–	–	–	–	–
C[C@@H]1CN(C(=O)N2c3cc(Cl)ccc3-n3cnc(C(=O)OC(C)(C)C)c3C2(C)C)C[C@H](C)N1	0.4 mg/kg	1.23	–	0.96	–	30%	94%	19.9 nM	Active	1.08	–	–	–	–	–	–	–	–
CC(C)(C)OC(=O)c1ncn2c1CN(C(=O)N1CCCCC1)c1ccccc1-2	> 50 mg/kg	–	4 mg/kg	0	inactive	91%	44%	1.35 nM	–	–	0.08	–	–	–	–	–	–	–
CC1CN(C)CC(C)N1C(=O)N1Cc2c(C(=O)OC(C)(C)C)ncn2-c2ccc(Cl)cc21 (stereo not drawn)	6.2 mg/kg	1.02	> 30 mg/kg	1.71	inactive	100%	32%	90.2 nM	–	0.69	–	–	–	–	–	–	–	–
CN(C)C(=O)N1Cc2c(-c3noc(C4CC4)n3)ncn2-c2ccccc21 [PNU-91571]	21 mg/kg	–	1 mg/kg	0.68	inactive	61%	–	–	–	–	0.69	–	–	–	–	–	–	–
CC1(C)CN(C(=O)N2Cc3c(C(=O)OC(C)(C)C)ncn3-c3ccc(Cl)cc32)CC(C)(C)N1	3.7 mg/kg	0.77	> 30 mg/kg	1.14	–	40%	47%	3.2 nM	Active	–	–	–	–	–	–	–	–	–
Cc1ccc2c(c1)N(C(=O)N1C[C@@H](C)N(C)[C@@H](C)C1)Cc1c(C(=O)OC(C)(C)C)ncn1-2	1.6 mg/kg	0.11	> 30 mg/kg	1.37	–	57%	64%	9.5 nM	Active	0.56	–	–	–	–	–	–	–	–
CC(C)(C)OC(=O)c1ncn2c1CN(C(=O)N1CCN(C(C)(C)C)CC1)c1cc(Cl)ccc1-2	50 mg/kg	–	> 30 mg/kg	0.12	–	–	62%	20.9 nM	Active	–	-0.03	–	–	–	–	–	–	–
C[C@H]1CN(C(=O)N2Cc3c(C(=O)OC(C)(C)C)ncn3-c3ccc(C(F)(F)F)cc32)C[C@H](C)N1	39.7 mg/kg	0.41	> 30 mg/kg	1	–	–	–	277 nM	Active	–	–	0.5	–	–	–	–	–	–
Cc1ccc2c(c1)N(C(=O)N1C[C@@H](C)N[C@@H](C)C1)Cc1c(C(=O)OC(C)(C)C)ncn1-2	–	0.38	> 30 mg/kg	0.3	–	73%	55%	4.66 nM	Active	0.1	–	0.84	–	–	–	–	–	–
CC(=O)N1[C@H](C)CN(C(=O)N2Cc3c(C(=O)OC(C)(C)C)ncn3-c3ccc(Cl)cc32)C[C@@H]1C	14.8 mg/kg	0.94	> 30 mg/kg	0.79	–	–	22%	4.66 nM	Active	–	–	–	–	–	–	–	–	–
CC1CN(C(=O)N2Cc3c(C(=O)OC(C)(C)C)ncn3-c3ccc(Cl)cc32)CCN1 (stereo not drawn)	8.8 mg/kg	0.18	> 30 mg/kg	0.17	–	–	68%	4.48 nM	Active	–	–	0.5	–	–	–	–	–	–
CC(C)N1[C@H](C)CN(C(=O)N2Cc3c(C(=O)OC(C)(C)C)ncn3-c3ccc(Cl)cc32)C[C@@H]1C	35.3 mg/kg	-0.97	> 30 mg/kg	-0.32	inactive	52%	85%	5.16 nM	–	–	–	0.9	6.3	6.6	26	5	5.3	<3.4
C[C@@H]1CN(C(=O)N2Cc3c(C(=O)OC(C)(C)C)ncn3-c3ccc(C(F)(F)F)cc32)C[C@H](C)N1C	6.2 mg/kg	0.26	21.8 mg/kg	0.81	–	–	17%	31.4 nM	Active	–	–	–	–	–	–	–	–	–
Cc1ccc2c(c1)N(C(=O)N1CCN[C@@H](C)C1)Cc1c(C(=O)OC(C)(C)C)ncn1-2	25 mg/kg	0.59	> 30 mg/kg	0.4	–	55%	32%	17.9 nM	Active	–	–	1.1	–	–	–	–	–	–
CC(C)(C)OC(=O)c1ncn2c1CN(C(=O)N1CCOCC1)c1ccccc1-2	> 50 mg/kg	–	–	0.14	–	–	–	2.47 nM	–	–	0	–	–	–	–	–	–	–
CN1CCN(C(=O)N2Cc3c(C(=O)OC(C)(C)C)ncn3-c3ccc(Cl)cc32)CC1	7.4 mg/kg	0.57	11 mg/kg	0.98	–	94%	29%	10.9 nM	–	0.44	–	–	–	–	–	–	–	–
CC(C)(C)OC(=O)c1ncn2c1CN(C(=O)N1CCN(c3ccccn3)CC1)c1cc(Cl)ccc1-2	> 50 mg/kg	0.32	> 30 mg/kg	0.83	–	–	3.4%	15.1 nM	Active	–	–	0.35	–	–	–	–	–	–
C[C@H]1CN(C(=O)N2Cc3c(C(=O)OC(C)(C)C)ncn3-c3ccc(Cl)cc32)CCN1	1.2 mg/kg	0.12	> 30 mg/kg	0.1	–	56%	74%	6.71 nM	Active	–	–	0.8	–	–	–	–	–	–
C[C@H]1CN(C(=O)N2Cc3c(C(=O)OC(C)(C)C)ncn3-c3ccc(C(F)(F)F)cc32)CCN1	25 mg/kg	0.54	> 30 mg/kg	0.7	inactive	82%	21%	42.8 nM	–	–	–	0.8	–	–	–	–	–	–
Cc1ccc2c(c1)N(C(=O)N1C[C@H](C)N[C@@H](C)C1)Cc1c(C(=O)OC(C)(C)C)ncn1-2	7.4 mg/kg	0.77	> 30 mg/kg	1.3	–	79%	17%	25.6 nM	Active	–	–	1.3	–	–	–	–	–	–
CCCC(=O)O.CCN1[C@H](C)CN(C(=O)N2Cc3c(C(=O)OC(C)(C)C)ncn3-c3ccc(Cl)cc32)C[C@@H]1C	3.7 mg/kg	0.15	> 30 mg/kg	0.5	inactive	88%	84%	10.5 nM	–	–	–	0.94	–	–	–	–	–	–
CN(C)C(=O)N1Cc2c(C(=O)OC(C)(C)C)ncn2-c2ccc(Cl)cc21	10.5 mg/kg	–	–	0.35	–	–	–	5.56 nM	–	–	0.51	–	–	–	–	–	–	–
C[C@@H]1CN(C(=O)N2c3cc(Cl)ccc3-n3cnc(C(=O)OC(C)(C)C)c3C2(C)C)C[C@H](C)N1C	0.6 mg/kg	1.43	> 30 mg/kg	2.6	–	38%	84%	39.7 nM	Active	0.68	–	–	–	–	–	–	–	–
C[C@H]1NCCN(C(=O)N2Cc3c(C(=O)OC(C)(C)C)ncn3-c3ccc(Cl)cc32)[C@H]1C	0.7 mg/kg	0.27	> 30 mg/kg	0	–	70%	78%	2.34 nM	Active	–	–	0.7	–	–	–	–	–	–
